For data set [1], the system named is TLR-3. Put plainly: Intracellular staining, TLR-3 in AsPC-1. Format: cell-based, human. As to conditions: 2.4 μM, 6 hours, flow cytometry, average of 3 experiments, vs vehicle. For orientation: Flow cytometry measures light scatter and fluorescence of single cells or particles in a stream.
For data set [2], the system named is IKKα. In words: Intracellular staining, IKKα in AsPC-1. As to conditions: 2.4 μM, 6 hours, flow cytometry, average of 3 experiments, vs vehicle. The data set is classed as cell-based, human.
In data set [3] the test system is phosphorylated Akt Ser 473. Put plainly: Intracellular staining, phosphorylated AKT in AsPC-1. As to conditions: 2.4 μM, 6 hours, flow cytometry, average of 3 experiments, not statistically significant (student's T test). The data set is classed as cell-based, human. The method, boiled down:
(§1)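 AsPC-1 cells (complete RPMI, 10% FBS, 37°C, 5% CO2) were exposed 6 h to test compound or vehicle control. They were trypsinized, fixed in 4% paraformaldehyde and permeabilized with ice-cold ethanol. Unconjugated primary antibody to the phospho-epitope (or rabbit IgG isotype) was applied 1 h RT, then PE-conjugated secondary 30 min RT. Flow cytometry, 20,000 events; Student's t test vs vehicle on the mean of 3 experiments.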

The subject of data set [4] is HUVEC cells. In words: Endothelial tube formation assay. The data set is classed as cell-based. As to conditions: single experiment, preliminary, data not shown.
Data set [5] has as its system phosphorylated Fos Ser 32. In words: Intracellular staining, phosphorylated Fos in AsPC-1. Format: cell-based, human. As to conditions: 2.4 μM, 6 hours, flow cytometry, average of 3 experiments, vs vehicle.
Data set [6] has as its system phosphorylated (active) NFκB p65 (pS529). In words: Intracellular staining, phosphorylated NFκB p65. The data set is classed as cell-based, human. As to conditions: AsPC-1; 2.4 μg/mL; 6 hours; flow cytometry; vs vehicle control; average of 3 experiments; student's T test. The method in brief: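 AsPC-1 cells were treated 6 h with 2.4 μg/mL test compound or vehicle control. After trypsinization, 4% paraformaldehyde fixation and ice-cold ethanol permeabilization, cells were stained directly 1 h RT with PE-conjugated mouse anti-NFκB p65 (pS529) or mouse IgG isotype; no secondary. Gates were set against the isotype. Flow cytometry, 20,000 events; Student's t test vs vehicle, mean of 3 experiments.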

The subject of data set [7] is A549 NFκB-luc cell line. In words: Cytotoxicity in A549/NFκB-luc reporter cell line. The data set is classed as cell-based. As to conditions: 6 hours treatment. The method, boiled down:
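A549 cells stably carrying an NFκB-driven luciferase reporter, kept in DMEM with 10% FBS, penicillin/streptomycin and 100 μg/mL hygromycin B. Plated at 5 x 10^4 cells/well and allowed to adhere. Given 100 ng/ml TNF-α plus test compound (serial dilutions 0.00013–5 μg/mL) or vehicle for 6 h. Detergent-lysed; lysate equilibrated 30 min with ethidium bromide; fluorescence read at ex 340/em 590 nm.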

Data set [8] deals with phosphorylated GSK3β Ser9. Put plainly: Intracellular staining, phosphorylated GSK3β in AsPC-1. The data set is classed as cell-based, human. As to conditions: 2.4 μM, 6 hours, flow cytometry, average of 3 experiments, not statistically significant (student's T test). The method, boiled down:
as §1

In data set [9] the test system is TLR-1. Put plainly: Intracellular staining, TLR-1 in AsPC-1. The data set is classed as cell-based, human. As to conditions: 2.4 μM, 6 hours, flow cytometry, average of 3 experiments, vs vehicle.
The subject of data set [10] is TNF-related apoptosis-inducing ligand (TRAIL). Put plainly: Intracellular staining, TRAIL in AsPC-1. The data set is classed as cell-based, human. As to conditions: 2.4 μM, 6 hours, flow cytometry, average of 3 experiments, vs vehicle.
Data set [11] relates to PANC-1. In words: TUNEL, PANC-1. The data set is classed as cell-based, human. As to conditions: 2.4 μg/mL, 24 hours (method), flow cytometry, average of 3 experiments. The method, boiled down:
(§2)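 Cells (BxPC-3 and PANC-1 in complete RPMI with 10% FBS; MIA PaCa-2 in DMEM with 5% horse serum plus 10% FBS) were seeded at 500,000 per 6-well well and adhered overnight. They received 2.4 μg/mL test compound or vehicle for 24 h, then were trypsinized, fixed (4% paraformaldehyde) and ethanol-permeabilized. TdT/fluorescein-12-dUTP labelling ran 60 min at 37°C, stopped with 20mM EDTA. Flow cytometry, 20,000 events; Student's t test vs vehicle.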

The test system of data set [12] is MIA PaCa2. Put plainly: TUNEL, MIA PaCa-2. The data set is classed as cell-based, human. As to conditions: 2.4 μg/mL, 24 hours (method), flow cytometry, average of 3 experiments. The method in brief:
as §2

Data set [13] relates to BxPC-3. In words: TUNEL, BxPC-3. Format: cell-based, human. As to conditions: 2.4 μg/mL, 24 hours (method), flow cytometry, average of 3 experiments. The method in brief:
as §2

The subject of data set [14] is IL-8. Put plainly: IL-8 ELISA, AsPC-1. Format: cell-based, human. As to conditions: 2.4 μg/mL, 6 hours, compared to controls, significant, average of 3 experiments. Background: An ELISA detects its analyte on a solid surface through an enzyme-linked reagent.
For data set [15], the system named is IRAK. Put plainly: Intracellular staining, IRAK in AsPC-1. Format: cell-based, human. As to conditions: 2.4 μM, 6 hours, flow cytometry, average of 3 experiments, vs vehicle.
The test system of data set [16] is MIA PaCa-2. In words: Markers of apoptosis. The data set is classed as cell-based, human. As to conditions: 2.4 μg/mL, with the assays used. The method in brief:
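Caspase-3/7 luminescence. MIA PaCa-2 cells in DMEM with 5% horse serum and 10% FBS. 10,000 cells/well, adhered overnight, then given 2.4 μg/mL test compound or vehicle for 1, 3, 6 or 24 h. Equal volume of pro-luminescent DEVD substrate added, 30–60 min at RT with shaking, luminescence read. Expressed as fold over vehicle; Student's t test.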

Data set [17] has as its system phosphorylated cyclin D1 Thr 286. Put plainly: Intracellular staining, phosphorylated cyclin D1 in AsPC-1. The data set is classed as cell-based, human. As to conditions: 2.4 μM, 6 hours, flow cytometry, average of 3 experiments, not statistically significant (student's T test). The method in brief:
as §1

Data set [18] deals with phosphorylated Elk. In words: Intracellular staining, phosphorylated Elk in AsPC-1. Format: cell-based, human. As to conditions: 2.4 μM, 6 hours, flow cytometry, average of 3 experiments, vs vehicle.
For data set [19], the system named is phosphorylated Jun Ser73. Put plainly: Intracellular staining, phosphorylated Jun in AsPC-1. As to conditions: 2.4 μM, 6 hours, flow cytometry, average of 3 experiments, vs vehicle. Format: cell-based, human.
Data set [20] deals with TNFAIP3. In words: Intracellular staining, TNFAIP3 in AsPC-1. As to conditions: 2.4 μM, 6 hours, flow cytometry, average of 3 experiments, vs vehicle. Format: cell-based, human.

As for `COc1ccc(/C=C/CCCC[C@H](C)[C@H](O)[C@@H](O)[C@H]2NC(=O)CC3(O)NC(=O)CC3NC(=O)C[C@@H](O)CNC(=O)CN(C)C(=O)[C@@H](Cc3c(C(=O)O)[nH]c4ccccc34)NC(=O)CNC(=O)[C@H]2O)cc1` (some centres unmarked) [microsclerodermin A], the “Change in expression, TLR-3” value in data set [1] is recorded as “No significant changes”. The “Change in protein level, IKKα” value in data set [2] is given as “no changes at the protein level”. Besides, the “Level of phosphorylated AKT” value in data set [3] is recorded as “increased”. Besides, in data set [4], the Endothelial tube formation result is “decreased tube formation”. Besides, the “Level of phosphorylated Fos” value in data set [5] is reported as “statistically significantly upregulated”. For the same compound, the “Levels of phosphorylated (active) NFκB p65 (pS529)” value in data set [6] was “significantly reduced”. Also, the “Cytotoxicity in reporter cell line (in words)” value in data set [7] is on record as “little or no cytotoxicity”. In data set [8], the “Level of phosphorylated (inactive) GSK3β” value is “increased”. In [9], the “Change in expression, TLR-1” value was “No significant changes”. Besides, in data set [10], the “Change in expression, TRAIL” value is listed as “No significant changes”. In addition, the “Apoptosis (TUNEL DNA fragmentation)” value in [11] and in data set [13] was “induced statistically significant apoptosis” in each case. Moreover, in [12], the “DNA fragmentation (TUNEL)” value is given as “not detected”. Moreover, the “Increase in IL-8 production” value in [14] is recorded as “about 2.5 fold”. In addition, the “Change in expression, IRAK” value in data set [15] is listed as “No significant changes”. In addition, the Markers of apoptosis entry in data set [16] is recorded as “no markers of apoptosis were seen”. Besides, the “Level of phosphorylated cyclin D1” value in [17] was “increased”. Besides, in data set [18], the “Change in expression, phosphorylated Elk” value is “No significant changes”. The “Level of phosphorylated Jun” value in [19] is recorded as “statistically significantly upregulated”. Besides, the “Change in protein level, TNFAIP3” value in data set [20] was “no changes at the protein level”.

The record behind these values is publication PMC4934660 (Investigational new drugs, 2014).
